Reference: ChEMBL document CHEMBL1671761, “Preclinical characterization of BI 201335, a C-terminal carboxylic acid inhibitor of the hepatitis C virus NS3-NS4A protease” (Antimicrob Agents Chemother, 2010)

What was measured:
Rattus norvegicus [1] = species: Rattus norvegicus; assay: Inhibition of rat GABA-A receptor, chloride channel at 10 uM
[2] = biological target: Sterol O-acyltransferase 2 (Rattus norvegicus) (UniProt Q7TQM4); assay: Inhibition of rat hapatic, acyl coA cholesterol acetyltransferase at 10 uM
Caspase-8 (Homo sapiens) = Caspase-8 (Homo sapiens) (UniProt Q14790); assay: Inhibition of human caspase-8 at 10 uM
Homo sapiens = species: Homo sapiens; assay: Inhibition of human endothelin-converting enzyme at 10 uM by cerep assay
[3] = biological target: 72 kDa type IV collagenase (Homo sapiens) (UniProt P08253); assay: Inhibition of human MMP-2 at 10 uM
[4] = biological target: Glutamate receptor ionotropic, delta-1 (Rattus norvegicus) (UniProt Q62640); assay: Inhibition of rat glutamate receptor at 10 uM
Rattus norvegicus [5] = species: Rattus norvegicus; assay: Inhibition of rat mAChR at 10 uM
Caspase-9 (Homo sapiens) = Caspase-9 (Homo sapiens) (UniProt P55211); assay: Inhibition of human caspase-9 at 10 uM
[6] = biological target: Adenosine receptor A2a (Homo sapiens) (UniProt P29274); assay: Inhibition of human adenosine A2A receptor at 10 uM
[7] = biological target: Caspase-10 (Homo sapiens) (UniProt Q92851); assay: Inhibition of human recombinant caspase-10 expressed in Escherichia coli at 10 uM by fluorimetry
Rattus norvegicus [8] = species: Rattus norvegicus; assay: Inhibition of rat calcium channel N-type at 10 uM
Caspase-6 (Homo sapiens) = Caspase-6 (Homo sapiens) (UniProt P55212); assay: Inhibition of human caspase-6 at 10 uM
[9] = biological target: 5-hydroxytryptamine receptor 7 (Homo sapiens) (UniProt P34969); assay: Inhibition of human 5-HT7 receptor at 10 uM
[10] = Cmax in monkey at 5 mg/kg, po; type: ADME, organism-based, Macaca mulatta; parameters: dose 5 mg/kg, route oral; details: rhesus monkey, in vivo
Method in brief: (§1)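 Single oral dose of 5 mg/kg in 0.5% Methocel with 0.3% Tween 80 (10 ml/kg) to fasted male animals: Sprague-Dawley rats (275-300 g, overnight fast with 10% dextrose water), rhesus monkeys, beagle dogs. Rat blood from cannulated carotid at 0-8 h, pooled from 3 rats per time point; monkey/dog n=3. Plasma solid-phase extracted, LC-MS/MS at m/z 869.3; noncompartmental analysis.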

[11] = Cmax in dog at 5 mg/kg, po; type: ADME, organism-based, Canis lupus familiaris; parameters: dose 5 mg/kg, route oral; details: in vivo; method in brief: as §1
[12] = biological target: Matrilysin (Homo sapiens) (UniProt P09237); assay: Inhibition of human MMP-7 at 10 uM
[13] = biological target: Cathepsin G (Homo sapiens) (UniProt P08311); assay: Inhibition of human cathepsin G at 10 uM
[14] = biological target: Serine/threonine protein phosphatase PP2B-alpha catalytic subunit (Homo sapiens) (UniProt P16298); assay: Inhibition of human PP2B at 10 uM
[15] = Tmax in dog at 5 mg/kg, po; type: ADME, organism-based, Canis lupus familiaris; parameters: dose 5 mg/kg, route oral; details: in vivo
Method in brief: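 Fasted male beagle dogs (9.8-13.8 kg) given a single oral dose in 0.5% Methocel/0.3% Tween 80. Plasma taken by solid-phase extraction and measured by LC-MS/MS at m/z 869.3 (LOQ 50 nM). Noncompartmental analysis. Mean ± SE for three males.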

Rattus norvegicus [16] = species: Rattus norvegicus; assay: Inhibition of rat glycine receptor at 10 uM
[17] = biological target: 5-hydroxytryptamine receptor 6 (Homo sapiens) (UniProt P50406); assay: Inhibition of human 5-HT6 receptor at 10 uM
Caspase-7 (Homo sapiens) = Caspase-7 (Homo sapiens) (UniProt P55210); assay: Inhibition of human caspase-7 at 10 uM
[18] = Tmax in rat at 5 mg/kg, po; type: ADME, organism-based; parameters: dose 5 mg/kg, route oral; details: in vivo
Method in brief: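 Male Sprague-Dawley rats (275-300 g), fasted overnight with 10% dextrose water. Single oral dose in 0.5% Methocel/0.3% Tween 80 at 10 ml/kg. Carotid-cannula blood taken 0-8 h, with plasma from 3 rats pooled per time point. Solid-phase extraction, then LC-MS/MS at m/z 869.3 (LOQ 10 nM). Noncompartmental analysis.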

[19] = biological target: Neutrophil elastase (Homo sapiens) (UniProt P08246); assay: Inhibition of human serum elastase, neutrophil at 10 uM by fluorimetry
[20] = biological target: D(3) dopamine receptor (Homo sapiens) (UniProt P35462); assay: Inhibition of human dopamine receptor 3 at 10 uM
Caspase-2 (Homo sapiens) = Caspase-2 (Homo sapiens) (UniProt P42575); assay: Inhibition of human caspase-2 at 10 uM
[21] = biological target: Calpain-1 catalytic subunit (Homo sapiens) (UniProt P07384); assay: Inhibition of human calpain-1 at 10 uM

Sequence of Caspase-8 (Homo sapiens) (Q14790 217-374 limits assumed): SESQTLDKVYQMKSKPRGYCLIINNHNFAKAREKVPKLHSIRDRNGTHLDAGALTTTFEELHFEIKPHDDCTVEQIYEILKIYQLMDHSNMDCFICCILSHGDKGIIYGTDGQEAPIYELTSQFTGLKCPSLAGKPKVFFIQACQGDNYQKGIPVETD
Sequence of Caspase-8 (Homo sapiens) (Q14790 385-479 limits assumed): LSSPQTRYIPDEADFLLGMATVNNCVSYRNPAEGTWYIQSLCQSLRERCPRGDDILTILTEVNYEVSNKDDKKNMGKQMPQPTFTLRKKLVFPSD
Sequence of Glutamate receptor ionotropic, delta-1 (Rattus norvegicus) (Q62640 whole entry): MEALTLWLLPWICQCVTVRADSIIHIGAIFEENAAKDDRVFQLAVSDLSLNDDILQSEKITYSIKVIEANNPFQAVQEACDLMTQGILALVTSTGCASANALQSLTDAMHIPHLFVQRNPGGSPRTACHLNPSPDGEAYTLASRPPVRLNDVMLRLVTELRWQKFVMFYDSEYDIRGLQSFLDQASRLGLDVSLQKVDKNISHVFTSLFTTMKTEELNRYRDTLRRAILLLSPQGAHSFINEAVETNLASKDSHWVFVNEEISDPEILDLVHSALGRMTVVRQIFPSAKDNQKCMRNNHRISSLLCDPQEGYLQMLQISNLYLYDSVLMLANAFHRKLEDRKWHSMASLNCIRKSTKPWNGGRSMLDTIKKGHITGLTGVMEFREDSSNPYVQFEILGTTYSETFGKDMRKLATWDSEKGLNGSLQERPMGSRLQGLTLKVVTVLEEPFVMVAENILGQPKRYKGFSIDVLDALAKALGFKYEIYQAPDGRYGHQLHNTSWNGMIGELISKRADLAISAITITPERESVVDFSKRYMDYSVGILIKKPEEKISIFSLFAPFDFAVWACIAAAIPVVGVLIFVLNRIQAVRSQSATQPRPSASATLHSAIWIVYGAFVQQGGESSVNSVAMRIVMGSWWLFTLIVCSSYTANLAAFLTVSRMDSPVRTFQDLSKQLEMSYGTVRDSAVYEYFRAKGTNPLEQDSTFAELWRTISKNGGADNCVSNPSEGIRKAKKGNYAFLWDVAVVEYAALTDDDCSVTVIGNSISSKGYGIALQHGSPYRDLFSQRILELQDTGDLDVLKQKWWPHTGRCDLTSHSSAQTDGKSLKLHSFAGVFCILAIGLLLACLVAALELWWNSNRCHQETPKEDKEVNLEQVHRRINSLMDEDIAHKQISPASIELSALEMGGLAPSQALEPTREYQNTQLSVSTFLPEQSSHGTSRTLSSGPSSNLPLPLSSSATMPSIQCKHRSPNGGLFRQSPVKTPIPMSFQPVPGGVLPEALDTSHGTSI
Sequence of 72 kDa type IV collagenase (Homo sapiens) (P08253 110-660 limits assumed): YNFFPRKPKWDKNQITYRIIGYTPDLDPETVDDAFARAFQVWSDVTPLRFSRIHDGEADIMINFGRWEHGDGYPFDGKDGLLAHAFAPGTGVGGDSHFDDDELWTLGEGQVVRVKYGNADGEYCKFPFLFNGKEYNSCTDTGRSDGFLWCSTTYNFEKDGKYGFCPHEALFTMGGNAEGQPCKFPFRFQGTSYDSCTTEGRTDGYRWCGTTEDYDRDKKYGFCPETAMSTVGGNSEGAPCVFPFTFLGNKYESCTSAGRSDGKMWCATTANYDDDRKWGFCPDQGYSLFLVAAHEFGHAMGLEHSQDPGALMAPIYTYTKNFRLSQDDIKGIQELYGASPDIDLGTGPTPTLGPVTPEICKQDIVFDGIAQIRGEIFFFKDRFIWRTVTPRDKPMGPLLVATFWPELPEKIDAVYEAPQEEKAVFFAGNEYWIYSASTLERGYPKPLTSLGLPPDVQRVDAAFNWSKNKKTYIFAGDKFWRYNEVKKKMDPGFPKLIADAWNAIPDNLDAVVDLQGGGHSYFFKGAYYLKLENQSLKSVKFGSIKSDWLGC
Sequence of Adenosine receptor A2a (Homo sapiens) (P29274 whole entry): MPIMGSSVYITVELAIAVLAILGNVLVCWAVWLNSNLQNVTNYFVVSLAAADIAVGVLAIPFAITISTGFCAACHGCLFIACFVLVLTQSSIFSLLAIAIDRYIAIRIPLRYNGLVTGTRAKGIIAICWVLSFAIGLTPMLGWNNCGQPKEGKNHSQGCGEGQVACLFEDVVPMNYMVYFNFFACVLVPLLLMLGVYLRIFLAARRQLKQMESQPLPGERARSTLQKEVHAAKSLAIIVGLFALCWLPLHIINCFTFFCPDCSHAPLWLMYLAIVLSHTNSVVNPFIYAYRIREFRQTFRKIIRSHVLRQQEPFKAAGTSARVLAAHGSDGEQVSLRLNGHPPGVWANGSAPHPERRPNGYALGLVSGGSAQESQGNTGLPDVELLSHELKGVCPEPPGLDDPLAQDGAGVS
Sequence of Caspase-10 (Homo sapiens) (Q92851 220-415 limits assumed): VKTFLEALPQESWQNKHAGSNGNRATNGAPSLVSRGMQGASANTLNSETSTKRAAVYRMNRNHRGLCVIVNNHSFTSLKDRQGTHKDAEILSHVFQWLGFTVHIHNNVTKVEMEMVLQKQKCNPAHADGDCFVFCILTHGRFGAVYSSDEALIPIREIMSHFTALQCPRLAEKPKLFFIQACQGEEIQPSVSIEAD
Sequence of Caspase-10 (Homo sapiens) (Q92851 416-521 limits assumed): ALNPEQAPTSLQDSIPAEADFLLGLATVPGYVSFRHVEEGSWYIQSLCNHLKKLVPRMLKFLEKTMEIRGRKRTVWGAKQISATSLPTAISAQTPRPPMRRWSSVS
Sequence of 5-hydroxytryptamine receptor 6 (Homo sapiens) (P50406 whole entry): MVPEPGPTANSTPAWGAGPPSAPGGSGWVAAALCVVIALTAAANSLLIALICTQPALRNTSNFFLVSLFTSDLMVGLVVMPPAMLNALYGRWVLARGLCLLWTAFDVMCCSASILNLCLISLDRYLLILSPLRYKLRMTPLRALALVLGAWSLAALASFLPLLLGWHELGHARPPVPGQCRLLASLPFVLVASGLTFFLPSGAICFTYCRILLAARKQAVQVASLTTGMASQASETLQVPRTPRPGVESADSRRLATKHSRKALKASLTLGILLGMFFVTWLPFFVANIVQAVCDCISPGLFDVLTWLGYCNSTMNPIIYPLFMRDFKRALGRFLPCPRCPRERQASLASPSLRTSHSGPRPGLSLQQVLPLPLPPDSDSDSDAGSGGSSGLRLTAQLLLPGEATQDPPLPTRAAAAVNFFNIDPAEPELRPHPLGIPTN
Sequence of Caspase-6 (Homo sapiens) (P55212 24-179 limits assumed): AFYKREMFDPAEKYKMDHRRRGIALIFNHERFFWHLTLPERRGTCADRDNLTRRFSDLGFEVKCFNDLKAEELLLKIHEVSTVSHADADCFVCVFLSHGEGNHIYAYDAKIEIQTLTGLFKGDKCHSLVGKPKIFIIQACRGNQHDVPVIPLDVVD
Sequence of Caspase-6 (Homo sapiens) (P55212 194-293 limits assumed): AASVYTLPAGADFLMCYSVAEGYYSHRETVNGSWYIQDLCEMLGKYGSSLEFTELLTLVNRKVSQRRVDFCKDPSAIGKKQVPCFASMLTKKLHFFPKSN
Sequence of 5-hydroxytryptamine receptor 7 (Homo sapiens) (P34969 whole entry): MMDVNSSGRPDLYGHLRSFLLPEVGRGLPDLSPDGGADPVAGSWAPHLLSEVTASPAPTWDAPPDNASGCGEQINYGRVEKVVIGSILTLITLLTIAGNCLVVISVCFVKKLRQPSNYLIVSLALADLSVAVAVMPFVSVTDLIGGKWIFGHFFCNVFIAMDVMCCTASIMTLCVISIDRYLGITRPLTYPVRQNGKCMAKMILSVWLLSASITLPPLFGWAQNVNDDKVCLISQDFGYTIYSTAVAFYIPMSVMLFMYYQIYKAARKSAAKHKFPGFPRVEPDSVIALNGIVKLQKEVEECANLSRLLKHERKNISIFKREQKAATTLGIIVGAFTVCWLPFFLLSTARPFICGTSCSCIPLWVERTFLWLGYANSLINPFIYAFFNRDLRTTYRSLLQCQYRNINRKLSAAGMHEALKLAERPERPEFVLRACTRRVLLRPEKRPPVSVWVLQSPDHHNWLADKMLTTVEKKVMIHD
Sequence of Caspase-7 (Homo sapiens) (P55210 24-198 limits assumed): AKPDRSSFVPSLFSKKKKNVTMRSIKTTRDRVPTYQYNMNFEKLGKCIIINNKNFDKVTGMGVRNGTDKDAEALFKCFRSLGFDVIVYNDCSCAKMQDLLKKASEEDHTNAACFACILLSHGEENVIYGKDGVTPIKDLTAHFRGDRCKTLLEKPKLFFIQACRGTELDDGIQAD
Sequence of Caspase-7 (Homo sapiens) (P55210 207-303 limits assumed): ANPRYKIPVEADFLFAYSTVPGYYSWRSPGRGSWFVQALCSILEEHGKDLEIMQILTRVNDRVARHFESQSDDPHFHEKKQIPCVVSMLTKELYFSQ
Sequence of Caspase-2 (Homo sapiens) (P42575 170-325 limits assumed): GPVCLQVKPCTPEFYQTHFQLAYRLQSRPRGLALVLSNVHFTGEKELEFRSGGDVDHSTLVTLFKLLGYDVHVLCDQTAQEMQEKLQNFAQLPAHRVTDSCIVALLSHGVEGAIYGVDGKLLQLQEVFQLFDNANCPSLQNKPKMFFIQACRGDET
Sequence of Caspase-2 (Homo sapiens) (P42575 334-452 limits assumed): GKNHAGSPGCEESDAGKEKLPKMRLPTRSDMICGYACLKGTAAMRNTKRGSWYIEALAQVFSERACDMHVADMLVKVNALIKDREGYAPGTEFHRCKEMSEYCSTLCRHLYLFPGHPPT
Sequence of Neutrophil elastase (Homo sapiens) (P08246 whole entry): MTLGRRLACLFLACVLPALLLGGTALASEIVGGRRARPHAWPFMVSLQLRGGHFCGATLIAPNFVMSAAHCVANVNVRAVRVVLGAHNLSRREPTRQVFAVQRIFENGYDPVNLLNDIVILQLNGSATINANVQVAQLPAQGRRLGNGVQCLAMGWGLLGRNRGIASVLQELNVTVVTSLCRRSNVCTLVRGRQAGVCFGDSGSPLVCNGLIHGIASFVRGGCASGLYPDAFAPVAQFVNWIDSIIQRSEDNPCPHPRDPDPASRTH
Sequence of Matrilysin (Homo sapiens) (P09237 whole entry): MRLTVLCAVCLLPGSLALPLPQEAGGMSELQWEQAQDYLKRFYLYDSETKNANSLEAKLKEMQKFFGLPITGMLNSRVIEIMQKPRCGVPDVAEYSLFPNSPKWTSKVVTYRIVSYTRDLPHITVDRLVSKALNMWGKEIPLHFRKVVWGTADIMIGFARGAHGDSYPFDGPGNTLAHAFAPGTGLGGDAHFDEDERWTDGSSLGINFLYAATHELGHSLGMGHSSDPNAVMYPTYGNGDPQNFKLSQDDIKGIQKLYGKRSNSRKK

C=C[C@@H]1C[C@]1(NC(=O)[C@@H]1C[C@@H](Oc2cc(-c3csc(NC(=O)C(C)C)n3)nc3c(Br)c(OC)ccc23)CN1C(=O)[C@@H](NC(=O)OC1CCCC1)C(C)(C)C)C(=O)O
inhibition (Rattus norvegicus [1]): 28% | inhibition [2]: 78% | inhibition (Caspase-8 (Homo sapiens)): 5% | inhibition (Homo sapiens): 11% | inhibition [3]: 10% | inhibition [4]: 38% | inhibition (Rattus norvegicus [5]): 5% | inhibition (Caspase-9 (Homo sapiens)): 23% | inhibition [6]: 23% | inhibition [7]: 12% | inhibition (Rattus norvegicus [8]): 9% | inhibition (Caspase-6 (Homo sapiens)): 28% | inhibition [9]: 3% | Cmax [10]: 2000 nM | Cmax [11]: 3.8 µM | inhibition [12]: 6% | inhibition [13]: 18% | inhibition [14]: 50% | Tmax [15]: 49.8 min | inhibition (Rattus norvegicus [16]): 6% | inhibition [17]: 22% | inhibition (Caspase-7 (Homo sapiens)): 28% | Tmax [18]: 1.5 h | inhibition [19]: 22% | inhibition [20]: 4% | inhibition (Caspase-2 (Homo sapiens)): 5% | inhibition [21]: 18%
